A short description of series [1]: Antitumor activity against human HCT116 cells xenografted in athymic nude mouse assessed as tumor volume inhibition at 100 mg/kg, po qd for 5 days a week for 3 weeks. Format: functional. The note with it: HCT-116. The gist of the method: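 Female athymic nude mice, 5–6 weeks old, were inoculated sc in the right flank with 5 × 10⁶ exponentially growing tumor cells per 100 μL. Oral dosing once daily began 3 days after tumor injection, in Solutol HS15 diluted 1/20 in water. Tumor volume inhibition was calculated as TVI% = 100 − [(mean TV treated/mean TV control) × 100].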
On the technique in general: In xenograft studies the graft and the host belong to different species.

Series [2] in a line: Efflux ratio of permeability from apical to basolateral side to basolateral to apical side of human Caco2 cells in presence of digoxin. The format is ADME, cell-based. The conditions noted are these: caco-2. An outline of the steps: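 Caco-2 AB/BA flux ratio measured with digoxin coincubated with test and reference compounds. Means of at least three experiments.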
A general note: Caco-2 cells form a polarised layer with tight junctions and transporters.

Series [3] addresses T1, Protein deacetylase HDAC6 (Homo sapiens, UniProt Q9UBN7).
T1 sequence (Q9UBN7 whole entry): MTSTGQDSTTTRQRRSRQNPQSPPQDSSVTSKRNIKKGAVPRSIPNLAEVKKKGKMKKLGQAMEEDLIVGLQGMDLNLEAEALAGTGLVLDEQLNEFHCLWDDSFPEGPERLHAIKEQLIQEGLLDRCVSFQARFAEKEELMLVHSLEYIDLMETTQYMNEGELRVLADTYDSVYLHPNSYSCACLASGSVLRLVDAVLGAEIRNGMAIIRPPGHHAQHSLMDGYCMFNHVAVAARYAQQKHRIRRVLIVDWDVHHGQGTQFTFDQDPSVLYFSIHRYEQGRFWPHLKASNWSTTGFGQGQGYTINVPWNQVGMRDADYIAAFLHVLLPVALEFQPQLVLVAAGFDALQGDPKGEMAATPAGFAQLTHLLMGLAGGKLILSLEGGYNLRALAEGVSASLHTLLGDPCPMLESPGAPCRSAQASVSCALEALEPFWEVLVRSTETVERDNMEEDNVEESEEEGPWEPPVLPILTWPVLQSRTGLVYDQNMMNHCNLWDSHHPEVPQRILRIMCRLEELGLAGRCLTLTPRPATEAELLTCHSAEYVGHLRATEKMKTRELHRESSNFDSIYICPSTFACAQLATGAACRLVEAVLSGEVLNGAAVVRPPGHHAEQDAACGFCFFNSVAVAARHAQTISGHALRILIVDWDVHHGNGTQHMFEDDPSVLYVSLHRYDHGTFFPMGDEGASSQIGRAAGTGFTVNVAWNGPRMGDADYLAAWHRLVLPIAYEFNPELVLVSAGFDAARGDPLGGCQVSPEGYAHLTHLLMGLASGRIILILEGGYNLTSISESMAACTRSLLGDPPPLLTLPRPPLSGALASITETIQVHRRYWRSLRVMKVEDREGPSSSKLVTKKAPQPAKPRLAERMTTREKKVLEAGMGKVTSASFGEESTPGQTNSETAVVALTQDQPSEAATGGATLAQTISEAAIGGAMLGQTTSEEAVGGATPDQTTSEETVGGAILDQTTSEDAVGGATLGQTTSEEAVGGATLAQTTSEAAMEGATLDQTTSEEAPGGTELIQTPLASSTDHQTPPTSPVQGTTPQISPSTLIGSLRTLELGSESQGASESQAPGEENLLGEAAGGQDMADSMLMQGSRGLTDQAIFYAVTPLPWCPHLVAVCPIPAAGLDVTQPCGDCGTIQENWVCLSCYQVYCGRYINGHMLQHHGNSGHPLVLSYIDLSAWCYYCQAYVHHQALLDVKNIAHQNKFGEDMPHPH
The series is described as follows: Inhibition of HDAC6 (unknown origin) using fluorogenic tetrapeptide RHKK(Ac) substrate by fluorescence assay.

Series [4] addresses T2, Polyamine deacetylase HDAC10 (Homo sapiens, UniProt Q969S8).
T2 sequence (Q969S8 whole entry): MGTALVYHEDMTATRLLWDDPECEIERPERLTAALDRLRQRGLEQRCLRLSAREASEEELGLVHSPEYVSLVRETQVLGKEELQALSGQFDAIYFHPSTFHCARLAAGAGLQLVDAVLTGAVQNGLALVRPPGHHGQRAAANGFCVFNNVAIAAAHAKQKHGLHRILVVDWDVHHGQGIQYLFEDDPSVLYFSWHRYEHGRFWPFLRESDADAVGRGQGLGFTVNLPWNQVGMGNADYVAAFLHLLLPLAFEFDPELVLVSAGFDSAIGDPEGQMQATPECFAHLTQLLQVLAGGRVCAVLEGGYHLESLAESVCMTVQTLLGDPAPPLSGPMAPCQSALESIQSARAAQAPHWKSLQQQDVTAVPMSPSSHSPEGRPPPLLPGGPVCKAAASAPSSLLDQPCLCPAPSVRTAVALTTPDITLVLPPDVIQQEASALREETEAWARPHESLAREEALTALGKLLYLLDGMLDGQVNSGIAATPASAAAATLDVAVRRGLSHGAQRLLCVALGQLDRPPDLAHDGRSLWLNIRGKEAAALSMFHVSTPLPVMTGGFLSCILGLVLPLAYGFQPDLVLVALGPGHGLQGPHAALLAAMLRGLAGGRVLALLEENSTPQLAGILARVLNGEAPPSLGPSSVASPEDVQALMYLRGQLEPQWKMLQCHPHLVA
The series is described as follows: Inhibition of HDAC10 (unknown origin) using fluorogenic tetrapeptide RHKK(Ac) substrate by fluorescence assay.

The nature of series [5]: Intrinsic clearance in human hepatocytes assessed per million cells at 5 uM by LCMS/MS analysis. The conditions noted are these: read-out: CLH. The format is ADME, cell-based, Hepatocyte. The gist of the method: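 Incubation in human hepatocytes. […] Values are means of at least three experiments.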
Series [6] concerns the target T3, Histone deacetylase 8 (Homo sapiens, UniProt Q9BY41).
T3 sequence (Q9BY41 whole entry): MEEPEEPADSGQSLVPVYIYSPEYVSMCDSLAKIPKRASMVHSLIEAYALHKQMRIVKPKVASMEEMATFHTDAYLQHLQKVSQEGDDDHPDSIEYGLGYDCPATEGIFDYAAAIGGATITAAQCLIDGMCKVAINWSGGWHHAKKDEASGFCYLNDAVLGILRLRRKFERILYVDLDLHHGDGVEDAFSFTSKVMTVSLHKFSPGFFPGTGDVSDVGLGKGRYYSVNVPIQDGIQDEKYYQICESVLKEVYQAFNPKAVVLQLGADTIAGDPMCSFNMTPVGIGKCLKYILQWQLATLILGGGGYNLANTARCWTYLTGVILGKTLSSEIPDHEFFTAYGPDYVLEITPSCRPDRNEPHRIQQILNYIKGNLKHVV
The experiment in a line: Inhibition of HDAC8 (unknown origin) using fluorogenic tetrapeptide RHK(Ac)K(Ac) substrate by fluorescence assay.

A short description of series [7]: Efflux ratio of permeability from apical to basolateral side to basolateral to apical side of human Caco2 cells. Format: ADME, cell-based. The note with it: caco-2. An outline of the steps:
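Caco-2 monolayers; the efflux ratio is flux in the apical-to-basolateral direction over flux in the basolateral-to-apical direction. Means of at least three experiments.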

From ChEMBL document CHEMBL3352570, “ST7612AA1, a thioacetate-ω(γ-lactam carboxamide) derivative selected from a novel generation of oral HDAC inhibitors” (J Med Chem, 2014) come the findings set out here.

Broadly, the inhibition in vivo is the change of the read-out against control, counted positive when it falls. By IC50 is commonly meant the concentration that inhibits the measured activity by half. As for `O=C1CC[C@@H](C(=O)N[C@H](CCCCCS)C(=O)Nc2ccccc2)N1`, the inhibition in vivo at 100 mg/kg in series [1] is 27%. Besides, the Ratio in series [2] is 3.6; in series [7], 5.2. The IC50 was found to be 3 nM in series [3], 11 nM in series [4] and 281 nM in series [6]. Besides, the hepatocyte CLint at 5 µM in series [5] amounted to 15.4 µL/min/1e6 cells.
